# KCNK3 inh – human KCNK3 channel inhibitors, primary screen, CHO cells, FluxOR thallium flux, B-score; Potassium channel subfamily K member 3 (Homo sapiens), O14649; FluxOR fluorescence; hits give low values; B-score at 10 µM; hit rate 0.84% among 340,000; AID 602410, 2012;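 active = B-score under library mean minus 4 SD, starting fluorescence ratio at most library mean plus 5 SD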;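 also: more negative B-score means stronger inhibition of thallium flux through KCNK3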
# KCC2 mod – KCC2 cotransporter modulators, thallium flux, primary screen, cell-based, HEK293 KCC2, FluoZin-2 fluorescence, MLSMR. Solute carrier family 12 member 5 (Homo sapiens), Q9H2X9. KCC2 cells, thallium flux FluoZin-2 fluorescence. B-score of Tl+ flux slope (higher = more flux/activation; lower = inhibition) at 10 µM. hit rate 2.2% among 190,000;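 active = thallium flux slope and its plate-corrected score both differing from the plate sample mean at a set confidence after two filtering rounds, in either direction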;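 also: slope of fluorescence scaled to starting intensity during 10 to 20 s after thallium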
# Target sequence (Q9H2X9 whole entry, looked up): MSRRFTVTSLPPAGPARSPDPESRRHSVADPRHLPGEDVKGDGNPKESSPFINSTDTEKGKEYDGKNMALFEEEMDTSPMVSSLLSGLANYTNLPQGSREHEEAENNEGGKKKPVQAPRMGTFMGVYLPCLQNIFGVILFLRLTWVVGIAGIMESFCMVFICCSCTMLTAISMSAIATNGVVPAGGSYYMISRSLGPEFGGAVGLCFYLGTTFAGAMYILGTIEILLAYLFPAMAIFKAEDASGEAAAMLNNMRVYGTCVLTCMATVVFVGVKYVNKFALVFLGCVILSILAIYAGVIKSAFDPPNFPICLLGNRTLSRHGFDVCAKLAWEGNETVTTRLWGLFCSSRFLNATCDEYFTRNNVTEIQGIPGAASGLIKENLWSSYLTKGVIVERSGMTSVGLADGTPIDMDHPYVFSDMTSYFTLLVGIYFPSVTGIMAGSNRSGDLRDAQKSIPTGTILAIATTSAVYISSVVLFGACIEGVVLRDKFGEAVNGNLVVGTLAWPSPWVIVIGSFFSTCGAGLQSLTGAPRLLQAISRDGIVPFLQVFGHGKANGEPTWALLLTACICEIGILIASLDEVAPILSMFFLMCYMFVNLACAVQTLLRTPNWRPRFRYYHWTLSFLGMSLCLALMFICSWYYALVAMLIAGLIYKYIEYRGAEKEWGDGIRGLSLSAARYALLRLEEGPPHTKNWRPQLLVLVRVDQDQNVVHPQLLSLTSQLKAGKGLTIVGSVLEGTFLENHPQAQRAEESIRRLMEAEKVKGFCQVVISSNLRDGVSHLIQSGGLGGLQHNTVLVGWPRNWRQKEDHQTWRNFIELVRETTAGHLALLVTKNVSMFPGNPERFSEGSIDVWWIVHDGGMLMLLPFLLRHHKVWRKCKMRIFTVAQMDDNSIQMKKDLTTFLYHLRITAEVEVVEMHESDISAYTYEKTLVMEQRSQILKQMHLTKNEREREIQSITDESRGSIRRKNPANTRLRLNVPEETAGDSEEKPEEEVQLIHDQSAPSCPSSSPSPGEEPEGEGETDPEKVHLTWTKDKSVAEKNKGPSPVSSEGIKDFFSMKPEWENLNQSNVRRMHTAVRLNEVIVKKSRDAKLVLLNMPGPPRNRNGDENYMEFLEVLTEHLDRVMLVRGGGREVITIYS
# hERG protect – hERG rescue from dofetilide block, primary screen, cell-based, CHO-hERG, FluxOR thallium flux, dofetilide IC70. hit rate 0.51% among 310,000. activation (rescue from dofetilide block), less the hit threshold, % at 10 µM. dofetilide IC70 present. Voltage-gated inwardly rectifying potassium channel KCNH2 (Homo sapiens), Q12809. AID 1511, 2009;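 active = activation above the mean of controls blocked by dofetilide plus 5 SD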;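 also: thallium influx through hERG after potassium depolarization seen as dye fluorescence rise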
# KCNK9 block – KCNK9 potassium channel inhibitors, primary screen, HEK293 cells, thallium flux | Potassium channel subfamily K member 9 (Homo sapiens), Q9NPC2 | FluxOR thallium flux fluorescence; hits give low values | B-score at 10 µM | hit rate 1.2% among 310,000 | AID 488922, 2010;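 active = ratio B-score over 3 SD below the library mean, with starting fluorescence within 5 SD of its mean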;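 also: negative B-score means less thallium flux so channel inhibition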
# KCNQ1 pot – potentiators or activators of KCNQ1 channel, primary screen, cell-based, thallium flux, high-throughput; CHO-K1 KCNQ1, thallium flux FluxOR fluorescence; hits give high values; AID 2648, 2010; Potassium voltage-gated channel subfamily KQT member 1 (Homo sapiens), P51787; B-score at 10 µM; hit rate 0.35% among 310,000;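 active = fluorescence ratio B-score, a plate-corrected score, at least three library SD, with initial intensity B-score within 5 SD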
#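 Assay system: CHO-K1 cells stably expressing KCNQ1. Medium: assay buffer for compound exposure, DMSO matched across wells. Timing: 37 °C overnight plating, 90-min dark dye load, 20-min compound pretreatment. Signal: kinetic FluxOR fluorescence, 10 s baseline plus 110 s post-stimulus.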
# KCNQ1 block – inhibitors of human KCNQ1 channel, primary screen, cell-based, thallium flux, high-throughput. hit rate 1.3% among 310,000. B-score at 10 µM. CHO-K1 KCNQ1, FluxOR thallium flux fluorescence; hits give high values. AID 2642, 2010;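 active = compounds whose thallium flux B-score, printed positive for inhibition, exceeds three library SD while starting fluorescence stays within three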;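 also: channel opened by potassium depolarization with thallium stimulus after 20 min compound exposure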
# KCNQ1 inh valid – KCNQ1 potassium channel inhibitors, confirmation, cell-based, Tl flux, duplicate. shares compounds with KCNQ1 block. KCNQ1 cell line, FluxOR thallium flux fluorescence. inhibition, % at 10 µM. hit rate 93% among 1,600. AID 588353, 2011;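 active = primary screen active, with duplicate mean exceeding buffer control mean plus 3 SD of buffer wells, cut at about 28% in these data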;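 also: 0% = buffer control ratio and 100% = XE991 inhibitor control ratio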
# CHO KCNQ1 ctr – thallium flux effects in parental CHO cells, counter-screen for KCNQ1 inhibitor project, cell-based, Tl flux. shares compounds with KCNQ1 block. parental CHO-K1, FluxOR thallium flux fluorescence ratio; hits give low values; zero means no signal rise above baseline. fluorescence ratio (Tl flux) at 10 µM. hit rate 21% among 1,600. AID 588366, 2011;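 active = mean of duplicate thallium-flux fluorescence ratios in parental host cells more than 5 SD below the buffer control mean, cut at about 0.38 in these data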;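 also: ratio is peak minus minimum fluorescence divided by baseline fluorescence; actives read low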
# KCNQ1 APC inh – KCNQ1 channel inhibitors, confirmation, orthogonal assay, cell-based, automated electrophysiology; shares compounds with KCNQ1 block; hit rate 20% among 490; KCNQ1-CHO cells, automated patch clamp current; calls only at 10 µM;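 active = KCNQ1 current drop exceeding 3 SD of negative control wells, seen in both duplicate runs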;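 also: steady state current during a 2 s step from -80 to +40 mV; negative values mean current inhibition and positive values mean potentiation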
# KCNQ2 spec – KCNQ2 channel inhibition, selectivity assay for KCNQ1 inhibitor project, cell-based | KCNQ2 cells, FluxOR thallium flux fluorescence | shares compounds with KCNQ1 block | inhibition, % at 10 µM | hit rate 71% among 1,600 | AID 651746, 2012;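 active = mean percent inhibition of the KCNQ2 thallium signal more than 5 SD above the buffer-only control wells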;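 also: KCNQ2 expressed in CHO cells; 0% = buffer control wells and 100% = XE-991 inhibitor control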
# KCNQ1 KCNE1 spec – KCNQ1/KCNE1 channel inhibition, selectivity assay for KCNQ1 inhibitor project, CHO-K1 cells, thallium flux, FluxOR; FluxOR thallium flux fluorescence; inhibition, % at 10 µM; shares compounds with KCNQ1 block; hit rate 77% among 1,600;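 active = mean percent inhibition of duplicate wells above the buffer-only control mean plus 3 SD of those controls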;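 also: 0% = buffer only wells and 100% = XE-991 inhibitor control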
# The depositor's hits bear a star; i = inactive; · = no result given; + = active, no number. An excerpt weighted towards active compounds, which were near 4.1% of everything screened.
SMILES,KCNK3 inh,KCC2 mod,hERG protect,KCNK9 block,KCNQ1 pot,KCNQ1 block,KCNQ1 inh valid,CHO KCNQ1 ctr,KCNQ2 spec,KCNQ1 KCNE1 spec,others
Cc1ccc(OC(=O)c2ccc(S(=O)(=O)N(C)C)cc2)c(-n2nc3ccccc3n2)c1,i,·,-16,i,i,i,·,·,·,·,
CCSc1nnc(NC(=O)NC(CC)(C(F)(F)F)C(F)(F)F)s1,i,·,-13,i,i,7*,57*,0.5,i,91%*,
COc1cccc(/C=C(\CC(=O)O)c2nc3ccccc3s2)c1,i,0.51,-18,i,i,i,·,·,·,·,
Oc1ccc(/C=N/NC(=S)NC2CC3CCC2C3)cc1 (stereo not drawn),i,0.44,-4,i,i,i,·,·,·,·,
Cc1ccc(C(=O)/C=C/c2cc(Br)cc(Br)c2O)o1,i,·,-12,i,i,i,·,·,·,·,
Cc1nc(N2CCN(c3ccccn3)CC2)c2c(C)c(C(=O)Nc3ccc(Br)cc3C)sc2n1,i,·,-13,i,i,7*,82*,0.45,98%*,104%*,
O=C(CCC1CCCCC1)Nc1nnc(C(F)(F)F)s1,i,·,0,i,i,6*,64*,0.54,i,34%*,
O=C1NC(=S)S/C1=C\c1cc(Cl)cc(Cl)c1O,i,·,·,·,·,·,·,·,·,·,
Cc1ccc(NC(=O)CSc2nc3ccccc3c(=O)n2CCCN2CCCCC2)cc1Cl,i,-0.35,-22,i,i,7*,85*,0.36*,85%*,84%*,
CCOC(=O)C(C)On1c(-c2cccc(Cl)c2)nc2ccc([N+](=O)[O-])cc21 (stereo not drawn),i,-0.45,-29,i,i,15*,154*,0.34*,131%*,+,
O=C(COc1ccccc1)Nc1cccc(-c2nc3ccccc3[nH]2)c1,i,-2.4,-15,i,i,6*,52*,0.47,78%*,80%*,
CC1CCCC(NC(=O)Cn2c(Cl)nc3c2c(=O)n(C)c(=O)n3C)C1C (stereo not drawn),i,·,·,·,·,·,·,·,·,·,
Cc1csc2ncnc(NC3CCN(Cc4ccccc4)CC3)c12,i,-0.11,-17,i,i,8*,26*,0.53,i,57%*,
OCCNc1nc(Nc2ccc(Br)cc2)nc2ccccc12,·,-0.3,-8,i,i,15*,0,0.46,78%*,i,
COc1cccc(-c2sc3cc(OC)c(OC)cc3c2-c2ccc(OCCN3CCCCC3)cc2)c1,i,·,·,·,·,·,·,·,·,·,
CCCOc1ccccc1N/C(N)=N/c1nc(C)cc(C)n1,i,0.22,-14,i,i,i,·,·,·,·,
Cc1cccc(/C=N/n2c(C3CCCCC3)n[nH]c2=S)c1,i,·,-4,i,i,i,·,·,·,·,
COc1cccc(NC(=O)Nc2ccc(C)c(Cl)c2)c1,i,-0.81,-9,i,i,6*,76*,0.52,i,i,
CC1CCCN(c2nc3c(c(=O)[nH]c(=O)n3C)n2CCSc2ncccn2)C1 (stereo not drawn),·,-0.29,·,·,·,·,·,·,·,·,
O=C(Nc1nccs1)c1cc2sccc2n1Cc1ccc(F)cc1,i,0.11,-11,i,i,i,·,·,·,·,
CCOc1ccc(NC(=S)Nc2ccc3nsnc3c2)cc1,i,0.72,-2,i,i,6*,82*,0.49,70%*,48%*,
O=C(NC(c1cccnc1)C(F)(F)F)c1cc(COc2ccc3c(c2)CCCC3)on1 (stereo not drawn),i,·,-16,i,i,16*,138*,0.36*,118%*,+,
Cc1nn(-c2ccccc2)c(/N=C/c2ccccc2O)c1-c1ccccc1,i,0.09,-12,i,i,6*,119*,0.43,109%*,166%*,KCNQ1 APC inh=i
CC1CN(c2ncnc3c2c(-c2ccccc2)cn3-c2ccc(F)cc2)CC(C)O1 (stereo not drawn),i,-0.4,-27,i,i,9*,138*,0.42,135%*,138%*,KCNQ1 APC inh=i
CCOC(=O)Cn1c(C)c(C#N)c2ccccc21,i,-0.057,-12,i,i,i,·,·,·,·,
SMILES,KCNK3 inh,KCC2 mod,hERG protect,KCNK9 block,KCNQ1 pot,KCNQ1 block,KCNQ1 inh valid,CHO KCNQ1 ctr,KCNQ2 spec,KCNQ1 KCNE1 spec,others
Cc1nc(-c2cccc(NC(=O)c3cccs3)c2)cs1,i,-1.3,-16,i,i,i,·,·,·,·,
CCOC(=O)[C@H]1[C@H]2COc3ccccc3[C@@H]2N2C(=O)[C@@H](C)NC(=O)[C@@]12C,i,·,·,·,·,·,·,·,·,·,
COc1ccc(S(=O)(=O)N2CCN(c3c(C)cccc3C)CC2)cc1OC,i,-0.048,-11,i,i,8*,99*,0.36*,110%*,92%*,
COCCNC(=O)C(c1ccc(F)cc1)N(C(=O)CCC(=O)Nc1nccs1)c1cccc(C)c1 (stereo not drawn),i,0.9,-10,i,i,i,·,·,·,·,
COC(CNC(=O)c1ccc2c3c(onc13)-c1ccccc1C2=O)OC,i,i,-46,i,i,6*,+,0.086*,i,i,
O=C(CN(C(=O)c1csnn1)c1ccc(F)c(Cl)c1)NCc1ccccc1,i,·,-8,i,i,i,·,·,·,·,
Cc1ccc(C(C)C)c(OCCCN2CCc3ccccc3C2)c1,i,·,-8,i,i,i,·,·,·,·,
